Values after ≈ are worked out from the molar mass of the structure shown. Active and inactive are the calls of the source. The rule behind the calls is not given here.
Assays:
Staphylococcus aureus [1] = experiment: Bactericidal activity against Staphylococcus aureus; assay type: functional
[2] = system: Mycobacterium tuberculosis; experiment: Bactericidal activity against Mycobacterium tuberculosis; assay type: functional
Staphylococcus aureus [3] = experiment: Inhibition of Staphylococcus aureus MenA using [3H]farnesyl and DHNA as substrate at 100 uM after 2 hrs
How it was run: (§1)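 Membrane fraction from mid-log cultures in 7H9/OADC, washed in saline, sonicated in MOPS pH 8/sucrose/MgCl2/2-mercaptoethanol buffer, spun 15,000 g then 200,000 g; the fraction was the enzyme source. DHNA (500 μM stock), MgCl2, 0.1% CHAPS, Tris pH 8, farnesyl diphosphate (200 μM stock) and inhibitor, 2 h at 37 °C. Quenched with 0.1 M AcOH/MeOH, extracted with hexanes, DMMK measured.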

Escherichia coli [4] = experiment: Growth inhibition of Escherichia coli Seattle ATCC 25922 at 5 to 10 ug/ml by microplate alamar blue assay in presence of 50 uM VK2; assay type: functional, organism-based
How it was run: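 E. coli grown with inhibitor under anaerobic conditions; rescue tested by supplementing with menaquinone (VK2, 50 μM).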

[5] = system: Mycobacterium tuberculosis; experiment: Inhibition of Mycobacterium tuberculosis MenA using [3H]farnesyl and DHNA as substrate at 100 uM after 2 hrs; how it was run: as §1
Staphylococcus aureus [6] = experiment: Antibacterial activity against Staphylococcus aureus Seattle 1945 ATCC 25923 by agar plate diffusion method; assay type: functional
[7] = system: Mycobacterium tuberculosis; experiment: Antibacterial activity against Mycobacterium tuberculosis H37Rv ATCC 27294 by microplate alamar blue assay; assay type: functional
How it was run: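 Colorimetric microplate assay run under aerobic conditions; growth scored by the colour change of resazurin. Compounds showing at least 90% inhibition in a preliminary screen were retested at lower concentrations to give the MIC.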

[8] = system: Mycobacterium tuberculosis; experiment: Antibacterial activity against non-replicating Mycobacterium tuberculosis H37Rv ATCC 27294 by low oxygen recovery assay; assay type: functional
Escherichia coli [9] = experiment: Growth inhibition of Escherichia coli Seattle ATCC 25922 at 5 to 10 ug/ml by microplate alamar blue assay; assay type: functional, organism-based
[10] = Inhibition of Mycobacterium tuberculosis MenA using [3H]farnesyl and DHNA as substrate after 2 hrs; how it was run: as §1
[11] = system: Mycobacterium intracellulare; experiment: Antibacterial activity against Mycobacterium intracellulare ATCC 15984 by microplate alamar blue assay; assay type: functional
[12] = Selectivity ratio of IC50 for african green monkey Vero cells to IC50 for Mycobacterium tuberculosis […]; assay type: ADME, cell-based; details: read-out: Ratio IC50
[13] = system: Mycolicibacterium smegmatis; experiment: Antibacterial activity against Mycobacterium smegmatis by microplate alamar blue assay; assay type: functional
Vero = experiment: Cytotoxicity against african green monkey Vero cells after 72 hrs by MTT assay; assay type: cell-based; details: Chlorocebus sabaeus
How it was run: (§2)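 Cell viability after 72 h exposure, tested at 10 times the H37Rv MIC; read-out was cellular conversion of MTT into formazan.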

HepG2 = experiment: Cytotoxicity against human HepG2 cells after 72 hrs by MTT assay; assay type: cell-based; details: HepG2, 72 h; how it was run: as §2
[14] = Selectivity ratio of IC50 for human HepG2 cells to IC50 for Mycobacterium tuberculosis […]; assay type: ADME, cell-based; details: read-out: Ratio IC50
Escherichia coli [15] = experiment: Antibacterial activity against Escherichia coli Seattle ATCC 25922 at 12.5 ug/ml by oxygen consumption assay; assay type: functional, organism-based
[16] = system: Mycobacterium tuberculosis; experiment: Ratio of MIC for rifampicin to compound MIC for non-replicating Mycobacterium tuberculosis H37Rv ATCC 27294 by low oxygen recovery assay; assay type: functional

Row | SMILES | MIC (Staphylococcus aureus [1]) [mg/L] | MIC [2] [mg/L] | inhibition (Staphylococcus aureus [3]) | growth inhibition (GI) (Escherichia coli [4]) | inhibition [5] | MIC (Staphylococcus aureus [6]) [mg/L] | MIC [7] [mg/L] | MIC [8] [mg/L] | growth inhibition (GI) (Escherichia coli [9]) | IC50 [10] [µM] | MIC [11] [mg/L] | selectivity ratio [12] | MIC [13] [mg/L] | IC50 (Vero) [mg/L] | IC50 (HepG2) [mg/L] | selectivity ratio [14] | Activity (Escherichia coli [15]) | Ratio [16]
1 | O=C(c1ccc(Cl)cc1)c1ccc(OC/C=C/COCCCNCCc2ccc(F)cc2)cc1Cl | 0.5 (≈ 0.968 µM) | 8 (≈ 15.5 µM) |  |  |  |  |  |  |  |  |  |  |  |  |  |  |  | 
2 | COc1ccc(CCNC(CO)c2cccc(COc3cccc(C(=O)c4ccc(Cl)cc4)c3)c2)cc1 (racemic) | > 50 | 8 (≈ 15.5 µM) | inactive | inactive | Active | > 60 | 12.5 (≈ 24.2 µM) | 3 (≈ 5.81 µM) | Active | 15 |  |  |  |  |  |  |  | 
3 | CCCCCC[C@H](CN1CCC(COc2cccc(/C(=N\OC)c3ccc(Cl)cc3)c2)CC1)OC(N)=O |  |  | inactive | inactive | Active | > 60 | 2.31 (≈ 4.36 µM) | 0.85 (≈ 1.6 µM) | Active | 1.2 | 6.5 (≈ 12.3 µM) | > 10 | 6.5 (≈ 12.3 µM) | 25 (≈ 47.2 µM) | 25 (≈ 47.2 µM) | > 10 |  | 
4 | CCCCCC[C@@H](CN1CCC(COc2ccc(C(=O)c3ccc(Cl)cc3)c(Cl)c2)CC1)OC(N)=O |  |  | inactive | inactive | Active | > 60 | 1.5 (≈ 2.8 µM) | 1.45 (≈ 2.71 µM) | Active | 1.5 |  |  |  |  |  |  | Active | 
5 | CC(C)=CC(O)C/C(C)=C/CC/C(C)=C/Cc1c(C)n(O)c2ccccc2c1=O (centres undefined) [AURACHIN RE] | 3.1 (≈ 7.84 µM) | 25 (≈ 63.2 µM) |  |  |  |  |  |  |  |  |  |  |  |  |  |  |  | 
6 | CCCCC(O)CN1CCC(COc2cccc(C(=O)c3ccc(Cl)cc3)c2)CC1 (racemic) | > 50 | 8 (≈ 18.6 µM) | inactive | inactive | Active | > 60 | 12.5 (≈ 29.1 µM) | 5.2 (≈ 12.1 µM) | Active | 15 |  |  |  |  |  |  |  | 
7 | CCCCC(O)CN1CCC(COc2ccc(C(=O)c3ccc(Cl)cc3)c(Cl)c2)CC1 (racemic) | > 50 | 0.5 (≈ 1.08 µM) | inactive | inactive | Active | > 60 | 6.25 (≈ 13.5 µM) | 2.82 (≈ 6.07 µM) | Active | 15 |  |  |  |  |  |  |  | 
8 | CCCC[C@H](O)CN1CCC(COc2ccc(C(=O)c3ccc(Cl)cc3)c(Cl)c2)CC1 |  |  | inactive | inactive | Active | > 60 | 1.5 (≈ 3.23 µM) | 1.43 (≈ 3.08 µM) | Active | 4.5 |  |  |  |  |  |  |  | 
9 | CCCCCC[C@@H](O)CN1CCC(COc2ccc(C(=O)c3ccc(Cl)cc3)c(Cl)c2)CC1 |  |  | inactive | inactive | Active | > 60 | 6.25 (≈ 12.7 µM) | 5.2 (≈ 10.6 µM) | Active | 9.5 |  |  |  |  |  |  |  | 
10 | COc1ccc(CCNCCCOCCCCOc2ccc(C(=O)c3ccc(Cl)cc3)c(Cl)c2)cc1 | 0.5 (≈ 0.943 µM) | 15.5 (≈ 29.2 µM) |  |  |  |  |  |  |  |  |  |  |  |  |  |  |  | 
11 | CCCC[C@H](O)CN1CCC(COc2cccc(C(=O)c3ccc(Cl)cc3)c2)CC1 |  |  | inactive | inactive | Active | > 60 | 12.5 (≈ 29.1 µM) | 5.59 (≈ 13 µM) | Active | 7.5 |  |  |  |  |  |  |  | 
12 | CCCCCCCC(O)c1cccc(CN2CCC(COc3ccc(C(=O)c4ccc(Cl)cc4)c(Cl)c3)CC2)c1 (racemic) | > 50 | 8 (≈ 13.7 µM) | inactive | inactive | Active | > 60 | 12.5 (≈ 21.5 µM) | 1.88 (≈ 3.23 µM) | Active | 20 |  |  |  |  |  |  |  | 
13 | CCCCCC[C@H](CN1CCC(COc2cccc(C(=O)c3ccc(Cl)cc3)c2)CC1)OC(N)=O |  |  | inactive | inactive | Active | > 60 | 2.31 (≈ 4.61 µM) | 0.85 (≈ 1.7 µM) | Active | 1.5 | 6.5 (≈ 13 µM) |  | 6.5 (≈ 13 µM) | 7.5 (≈ 15 µM) | 7.5 (≈ 15 µM) |  | Active | 1.7
14 | CCCCCCCC(O)c1cccc(CN2CCC(COc3cccc(C(=O)c4ccc(Cl)cc4)c3)CC2)c1 (racemic) | > 50 | 8 (≈ 14.6 µM) | inactive | inactive | Active | > 60 | 12.5 (≈ 22.8 µM) | 1.88 (≈ 3.43 µM) | Active | 15 |  |  |  |  |  |  |  | 
15 | O=C(c1ccc(Cl)cc1)c1ccc(OCc2cccc(CN3CCC(N4CCCCC4)CC3)c2)cc1Cl | 15.5 (≈ 28.8 µM) | 8 (≈ 14.9 µM) |  |  |  |  |  |  |  |  |  |  |  |  |  |  |  | 
16 | CCCCCCC[C@H](OC(N)=O)c1cccc(CN2CCC(COc3ccc(C(=O)c4ccc(Cl)cc4)c(Cl)c3)CC2)c1 |  |  | inactive | inactive | Active | > 60 | 12.5 (≈ 20 µM) | 2.93 (≈ 4.68 µM) | Active | 20 |  |  |  |  |  |  |  | 
17 | C=CCN(C)CCCCCCCCOc1ccc(C(=O)c2ccc(Cl)cc2)c(Cl)c1 | 15.5 (≈ 34.6 µM) | 0.5 (≈ 1.11 µM) |  |  |  |  |  |  |  |  |  |  |  |  |  |  |  | 
